# In the RNAGym collection of RNA variant scans (doi:10.1126/science.aae0568):
# Variants at the floor of the assay were thinned out.
# B1: tRNA (parent)
# chain: GUUCCGUUGGCGUAAUGGUAACGCGUCUCCCUCCUAAGGAGAAGACUGCGGGUUCGAGUCCCGUACGGAACG
# Variants of: B1
# Experiment: yeast fitness relative to wild type (ratio to wild type); higher = fitter; tRNA-Arg(CCU), competitive growth, 37 C, YPD
# How it was run: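 For this measurement, the tRNA-Arg(CCU) gene was varied by chemical synthesis at a 3% per-site mutation rate across 69 sites, and each variant was placed at the native genomic locus in Saccharomyces cerevisiae. The pooled strains went through a 24-hour competition in YPD at 37°C in six parallel replicates, with amplicons from start and end populations read by 100-nucleotide paired-end sequencing. Darwinian fitness relative to wild type followed from the change in each genotype's frequency. Genotypes needed ≥ 100 starting reads, and estimates < 0.5 were set to 0.5.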
row,Variant,yeast fitness
1,U28C G41A A57U C66G,≤ 0.5
2,U28C G58U A65G G67A,≤ 0.5
3,U28G C30G U53A C61U,≤ 0.5
4,U28G G38A A40G G56A,0.626
5,U28C A37C A40U G50A C60G,≤ 0.5
6,C29A A40G A43G C55U C61U C66G,≤ 0.5
7,U28A C34G G39C A57G C66U,≤ 0.5
8,U28C C31A G41A G58C C66U,≤ 0.5
9,U28C G52A A69U,0.592
10,U28C U47C A70G,0.743
11,U28C C46U,0.911
12,U28A U59A,0.633
13,U28A U59C,0.647
14,U28G G48A G67C A69G,≤ 0.5
15,U28A U32C,0.833
16,U28C U32C C60A,≤ 0.5
17,C29A C62U G68A,≤ 0.5
18,C29A C62U U64C,0.554
19,U28C C60U,0.73
20,U28C C31U A36G G63C,≤ 0.5
21,U28C U47A C61G G67C,≤ 0.5
22,C29A A36C,0.634
23,U28A G50C,0.609
24,U28A U32C A70G,0.604

row,Variant,yeast fitness
1,C29A C46U A70G,0.711
2,U28C U35C,0.751
3,U28C A37C A70C,≤ 0.5
4,U28C A65C,0.85
5,C29A A42G C61G,0.533
6,U28A C66U G68A,≤ 0.5
7,C29A C62A,0.581
8,U28G C30A,0.645
9,C29A C31G C55A G58A,0.568
10,U28G C34G G44C U64G,≤ 0.5
11,C29A A57C,0.555
12,U28G C55G,≤ 0.5
13,U28C G58A,0.937
14,U28C C49U G52A,0.619
15,U28G C66U,0.778
16,U28G A37G G50C,0.528
17,U28A C46G G56A,0.676
18,U28C G63C,0.611
19,U28C G63A,0.939
20,U28C G63U,0.521
21,C29A C31G G39A G48C,≤ 0.5
22,U28A U32A C55G,≤ 0.5
23,U28C C55U A57C,≤ 0.5
24,U28C C30G A45C C49U,≤ 0.5

row,Variant,yeast fitness
1,U28G C46U C60A,≤ 0.5
2,U28C G41C C62A,≤ 0.5
3,U28C G68A,0.839
4,U28G G51A C62G,≤ 0.5
5,U28A C55G C66U,≤ 0.5
6,U28A C49U C55G,≤ 0.5
7,C29A A45C C49U C66U,≤ 0.5
8,U28C C30U U59C,≤ 0.5
9,U28C C55U A70U,0.61
10,U28C C31U G51A G63C,≤ 0.5
11,C29A C33U C55G,0.633
12,U28C C33A A42C A45U,≤ 0.5
13,C29A A45G,0.578
14,C29A A45U,0.524
15,U28G C31G A57C C66U,≤ 0.5
16,U28C U32C C34U A45U A70U,0.584
17,U28A U32G A69U,≤ 0.5
18,U28G C31U A70U,0.543
19,U28G G50C,0.637
20,U28C G44C,0.935
21,C29A C31U A40U,≤ 0.5
22,U28G C61G,0.634
23,U28G C61U,0.808
24,U28G,0.957

row,Variant,yeast fitness
1,U28C,0.981
2,C29A C34U G48C,≤ 0.5
3,U28G C62U C66G,0.568
4,C29A A42G G63A,≤ 0.5
5,U28C A42U,0.816
6,U28G A42U,0.71
7,U28C A42G A65G,0.598
8,U28C C62U U64C,0.7
9,U28G A57C A65C,≤ 0.5
10,U28C A37C A40U A65U,≤ 0.5
11,C29A A42U C46A G63A,≤ 0.5
12,U28G C33G G68C,≤ 0.5
13,U28A C34U,0.553
14,C29A A36C G68A,≤ 0.5
15,U28G C30G A40C A42U,≤ 0.5
16,U28C C29G A43U C49U U54G C66A,≤ 0.5
17,U28C G41A G52U,≤ 0.5
18,U28G G39C C55G,≤ 0.5
19,U28A G51C C55G A57C U64A G67C,≤ 0.5
20,U28C C33U C49G,≤ 0.5
21,U28C U47C,0.915
22,C29A C46G,0.634
23,U28C C33U A37G G41A G52C,≤ 0.5
24,U28C C55A,0.564

row,Variant,yeast fitness
1,U28C C55U,0.685
2,U28C A40C C66G,0.733
3,U28C G67A,0.652
4,U28A G56A C62A,0.582
5,U28C A40G,0.807
6,U28C C55U C66G,≤ 0.5
7,C29A A37U C49A,≤ 0.5
8,U28A G67A,0.628
9,C29A C31A A40C G44A U59A,0.682
10,C29A A36C G52C,0.545
11,U28G C55U G67C,≤ 0.5
12,U28C C33A A42C A45U G63C,≤ 0.5
13,C29A C30U G58A,≤ 0.5
14,U28A G38C G41A C46A,≤ 0.5
15,U28C C55G C60A,≤ 0.5
16,C29A C34U A36U C61U G67U,≤ 0.5
17,U28G C29A G56A,≤ 0.5
18,U28C A43U G48C C60G,≤ 0.5
19,U28C A36G G41A A42C,≤ 0.5
20,C29A A42G A45U G50A,0.534
21,U28A C60U,0.64
22,U28A C62U,0.86
23,C29A C60G,0.584
24,C29A C61G A70U,≤ 0.5

row,Variant,yeast fitness
1,C29A A37U,≤ 0.5
2,C29A A57U C60G C62A,≤ 0.5
3,U28A G58U A65C,≤ 0.5
4,U28A G44A G50A A57G G63A,≤ 0.5
5,U28G A36U C46U C61U,≤ 0.5
6,U28G G50C A57U C62A,0.619
7,U28G C29A G41C A43U U47C C66G,≤ 0.5
8,U28C U54C,0.909
9,U28C A45G C66U,0.72
10,C29A C61G C66U A69U,≤ 0.5
11,U28C C31U A36C G41C U47A,≤ 0.5
12,U28G C31U A69U,0.524
13,C29A C33G A37G C49U C66U,≤ 0.5
14,U28C G41C G63A,≤ 0.5
15,U28G G38A A57C,≤ 0.5
16,U28C C34G A40G A43G C46G G52A C55U C66U,0.547
17,U28G C30G C49U U64C,≤ 0.5
18,U28G C34U G38A,≤ 0.5
19,C29A C30A,0.591
20,U28G C34U A45U,0.52
21,U28C C61U,0.874
22,U28C C61A,0.765
23,C29A C31G G51C C62G,≤ 0.5
24,C29A C30G A36C G44C G51C,≤ 0.5

row,Variant,yeast fitness
1,U28C G63C U64A C66G,≤ 0.5
2,U28A U35C A37C,0.647
3,U28G G38C A43G U59C C60G,≤ 0.5
4,U28C C34G G38C A45C,≤ 0.5
5,C29A C31U A42C,0.576
6,U28A G38A C55G,≤ 0.5
7,U28C C29U G63C A65U,≤ 0.5
8,C29A A42G,0.672
9,C29A A42C,0.662
10,C29A A36C G58A,≤ 0.5
11,C29A A42G A57C,0.592
12,C29A A40G C55U,≤ 0.5
13,C29A A42U C46A,0.619
14,U28C C46A C62A U64A,≤ 0.5
15,U28G C31U C49G,≤ 0.5
16,U28C C29U,0.806
17,U28G U32A,0.678
18,U28A C49A A65C,0.528
19,U28C A40G G51C A65U,0.545
20,U28C C33U G41A A69U,≤ 0.5
21,U28A C34U C61U,0.554
22,U28G U47C,0.824
23,U28A G48A C61A,≤ 0.5
